High-throughput results: PubChem BioAssay, several laboratories
An excerpt weighted towards active compounds, which were near 2% of everything screened.
PKA-R2B activ: activates the human PKA-R2B holoenzyme complex. PKA-R2B holoenzyme dissociation, Cy5-IP20 fluorescence polarization; R2B truncated from residue 108, S112A mutant; 0% DMSO only, 100% 113 µM cGMP. activation, % at 11.4 µM. AID 504700. actives 0.079% (n = 340,000). P22694+P31323;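 active = activation above a cutoff set at the mean over all compounds plus 3 SD, cut at about 18% in these data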;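 note: higher means more holoenzyme dissociation and a rise in polarization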
Target sequence (P31323 whole entry, looked up, other chains not shown, the tested form may be a part): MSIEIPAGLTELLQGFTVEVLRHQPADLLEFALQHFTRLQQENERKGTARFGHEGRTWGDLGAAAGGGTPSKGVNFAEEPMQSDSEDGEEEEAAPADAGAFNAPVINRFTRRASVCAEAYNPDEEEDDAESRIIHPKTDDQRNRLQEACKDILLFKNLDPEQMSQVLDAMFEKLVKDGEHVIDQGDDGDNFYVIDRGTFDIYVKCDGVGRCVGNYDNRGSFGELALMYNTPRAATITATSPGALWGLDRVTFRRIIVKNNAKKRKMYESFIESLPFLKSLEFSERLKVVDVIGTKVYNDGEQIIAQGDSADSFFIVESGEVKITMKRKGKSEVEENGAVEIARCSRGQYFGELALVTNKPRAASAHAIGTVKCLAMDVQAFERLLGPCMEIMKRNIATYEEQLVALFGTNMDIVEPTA
PKA-R1A activ: PKA-R1A complex activation | P00514+P68181 | PKA-R1A dissociation, Cy5-IP20 fluorescence polarization; scaled: DMSO 0%, 113 µM cGMP 100% | activation, % at 11.4 µM | actives 0.083% (n = 340,000) | AID 504707;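 active = percent activation above the mean of all tested compounds plus 3 SD, cut at about 19% in these data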;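 note: higher means more PKAc released from R1A so a rise in polarization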
dFosB act-1: enhances mouse delta FosB homodimer DNA binding; purified delta FosB, TAMRA-CDK5 oligo fluorescence polarization; percent of positive-control signal above neutral wells; activation, % at 25 µM; P13346; actives 0.99% (n = 340,000); AID 493131;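 active = mean activation above about 17%, with every replicate also reaching it, limit read from the data, passing the limit was not always enough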
CAL PDZ FP-1: CAL PDZ (human) peptide binding inhibition | Q9HD26 | purified CAL PDZ, TMR-peptide fluorescence polarization, 1 h | inhibition, % at 24.9 µM | actives 0.92% (n = 300,000) | AID 602252;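 active = mean inhibition of at least 30% with at least half of replicates also reaching 30%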;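 note: 0% = DMSO neutral control and 100% = excess unlabeled competitor peptide PRC23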
CAL PDZ FP-2: human CAL PDZ-peptide interaction inhibition; Q9HD26; purified CAL PDZ, TMR-peptide fluorescence polarization, 1 h; actives 0.02% (n = 330,000); inhibition, % at 20 µM;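 active = highest replicate inhibition of at least 40%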;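 note: plate controls were DMSO neutral control wells for no effect and unlabeled competitor peptide control wells for full effect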
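Test system: purified CerCALP PDZ construct; Compound dosing: one concentration, 20 µM compound; Also added: TMR-labelled reporter peptide T*-PRC34 bound in PDZ groove; Read-out: inhibition from polarization loss; Controls: unlabelled peptide and DMSO controls; Signal: FP readout, S and P plane fluorescence; Incubation: 1 h at RT.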
NTR1 ag: activates human neurotensin receptor 1; P30989; NTR1-U2OS beta-arrestin-GFP spot imaging, agonist mode; activation, % at 20 µM; actives 0.17% (n = 330,000);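 active = activation at or above 40% of the spot to cytoplasm intensity ratio, with at least 20 cells analyzed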;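 note: 0% = DMSO without peptide and 100% = 100 nM NTR1 peptide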
dFosB act-2: enhances mouse delta FosB homodimer binding to DNA. activation, % at 24.9 µM. 2,400 tested, under 10 active. purified delta FosB, TAMRA-CDK5 oligo fluorescence polarization; normalised: neutral wells 0, positive control 100. shares compounds with dFosB act-1. AID 588690;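 active = highest replicate activation at or above 34% and every replicate reaching that threshold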;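 note: higher polarization means more probe DNA bound by delta FosB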
Active calls of the source: *; nt = no result shown.

SMILES	PKA-R2B activ	PKA-R1A activ	dFosB act-1	CAL PDZ FP-1	CAL PDZ FP-2	NTR1 ag	dFosB act-2
Cc1ccc(NC(=O)CSc2nnc(NC(=O)C3CC3)s2)cc1	-8	-13	31*	4	-2	0	0
COc1ccc(N2C(=O)c3ccccc3NC2c2ccc(OC)c(Cn3nnc4ccccc43)c2)cc1 (centres undefined)	-7	-6	30*	-2	-1	-1	0
C/C(=N\NC(=O)c1csc(C)c1C)c1ccc(Cl)s1	1	11	0	-3	-2	1	nt
S=c1[nH]nc(-c2n[nH]c3c2CCC3)n1/N=C/C=C/c1ccco1	nt	nt	nt	nt	nt	2	nt
Cc1ccc2nc(Cl)cc(=O)n2c1	-4	0	1	-2	0	nt	nt
CSc1nsc(SC)c1NC(=O)N1CCCCC1	-8	9	-7	-1	0	-1	nt
Nc1c(C(=O)NCc2ccc3c(c2)OCO3)nnn1CC(=O)Nc1ccc(Br)cc1	-2	-10	51*	-4	0	1	5
CCCn1c(SCC(=O)Nc2cc(Cl)ccc2OC)n[nH]c1=O	-1	-11	-4	-2	0	1	nt
O=C(Nc1cccc(-n2cnnn2)c1)c1cc2ccccc2o1	11	-10	37*	-3	-3	1	6
Cc1ccc(C(=O)OCC(=O)Nc2ccc3c(c2)OCCO3)cc1C	-7	0	22*	-2	-3	1	-14
CNC(=O)c1c(C)nn(-c2ccc(F)c(Cl)c2)c1-c1cc(C)on1	nt	nt	nt	nt	nt	0	nt
COc1cccc(C2C(C#N)=C(N)OC(C(C)(C)C)=C2C#N)c1 (centres undefined)	-10	-2	-15	-2	-2	1	nt
COc1ccccc1C(=O)Nc1ccccc1N1CCN(C(=O)c2ccc(Cl)cc2)CC1	-8	-4	0	0	-1	5	nt
OC(COc1ccc(Br)cc1)CN1CCC(Cc2ccccc2)CC1 (centres undefined)	7	-1	-3	0	-2	0	nt
O=C(N/N=C/c1cccc2cccnc12)c1ccccc1O	-3	4	-7	-4	-2	5	nt
CCOc1ccc(-n2cc(C(=O)Nc3cccc(Cl)c3)c3cc(OC)c(OC)cc3c2=O)cc1	5	-11	29*	1	-2	1	7
Cc1ccc(C(C)C)c(OCC(=O)Nc2sc3c(c2C#N)CC(C)(C)NC3(C)C)c1	-3	0	1	-5	0	18	nt
C/C(=N\NC(=O)c1c(Cl)c(C)nn1C)c1ccc(NC(=O)COc2ccc(Cl)cc2C)cc1	4	-1	33*	-2	-1	9	2
O=C(Cn1cc(C(F)(F)F)cc(Cl)c1=O)NCc1ccc(Cl)cc1Cl	1	5	46*	-3	0	0	2
O=C(CC1S/C(=N/N=C/c2c[nH]c3ccc(OCc4ccccc4)cc23)NC1=O)Nc1ccccc1 (centres undefined)	-1	-11	32*	-3	-3	0	4
Cc1ccccc1OCCOc1cccc(/C=N/NC(=O)Cc2nnc(N)s2)c1	-8	-8	49*	-2	-1	0	-1
CCn1c(=O)c(C(=O)Nc2ncccc2O)c(O)c2ccccc21	2	-3	26*	-5	nt	-1	-1
O=c1cc(NCc2ccc3c(c2)OCO3)[nH]c(=O)n1-c1ccc(Cl)cc1	0	-13	20*	nt	0	2	2
O=S(=O)(NCCC(c1ccc(F)cc1)c1ccco1)c1ccccc1 (centres undefined)	-11	-7	-5	0	-3	7	nt
CCOc1ccccc1NC(=O)CSc1nc2ccccc2c(=O)n1CC1CCCO1 (centres undefined)	1	4	-9	nt	-2	4	nt
SMILES	PKA-R2B activ	PKA-R1A activ	dFosB act-1	CAL PDZ FP-1	CAL PDZ FP-2	NTR1 ag	dFosB act-2
CC(C(=O)N1CCCCC1)N(C)CC(=O)Nc1cccc(F)c1 (centres undefined)	nt	nt	nt	nt	nt	-1	nt
Cc1ccc(NC(=O)COC(=O)c2ccc3c(c2)OCO3)c(C)c1	3	-12	-2	3	0	-1	nt
Nc1ccc(S(=O)(=O)NCC(=O)OCCOc2ccccc2)cc1[N+](=O)[O-]	-2	-1	-1	-1	-3	1	nt
c1ccc(CNc2nc(-c3cccs3)nc3ccccc23)cc1	6	-3	17*	-3	-3	nt	2
NC(=O)NC(=O)COC(=O)c1sc2ccccc2c1Cl	-5	-1	43*	-5	-1	2	7
CC1=NN2C(=N)/C(=C\c3cc(C)n(Cc4ccccc4)c3C)C(=O)N=C2S1	nt	nt	nt	nt	nt	-1	nt
CC(OC(=O)Cn1ccccc1=O)C(=O)Nc1cc(Cl)cc(Cl)c1 (centres undefined)	1	-5	-3	-5	0	0	nt
COc1ccc(OC)c(-n2c(-c3cccc(C)c3)n[nH]c2=S)c1	-12	-3	-3	1	-2	2	nt
C/C(=N/NC(=O)CSCc1ccc(Cl)cc1)c1cccc(NC(=O)c2ccccc2)c1	-9	4	38*	-2	-1	7	2
O=C(/C=C/c1cc2c(cc1Br)OCO2)NCc1ccc(F)cc1	6	-11	25*	-1	0	1	1
CCN(c1ccccc1)S(=O)(=O)c1cccc(C(=O)NCC(c2ccco2)N2CCCCC2)c1 (centres undefined)	4	-2	-10	nt	-2	nt	nt
COc1ccc(COCC(O)CN2CCN(S(=O)(=O)c3c(F)cccc3F)CC2)cc1OC (centres undefined)	-6	-16	-5	-1	-1	nt	nt
CN1/C(=C/C=C(C#N)C#N)C=Cc2ccccc21	8	5	29*	-4	-1	1	3
CCCn1nc(C(=O)Nc2cc(OCC)c(N3CCOCC3)cc2OCC)c2ccccc2c1=O	-6	-5	-11	nt	-1	nt	nt
O=C(c1cc(-c2ccc(Cl)cc2Cl)on1)N1CCCCCC1	5	-6	-7	4	-2	8	nt
COc1ccc2nc(SCC(=O)Nc3ccc4sc(C)nc4c3)c(C#N)cc2c1	-5	-11	21*	3	-3	1	-14
CCOc1cc2c(C#N)c(N3CCCCC3)nc(N)c2c(N)n1	6	12	-8	nt	1	3	nt
